Columns and labels:
Format in all cases: functional
[1] = tested on: Echinochloa crus-galli; test: Herbicidal activity against Echinochloa crus-galli (barnyard grass) at 1000 g/hm2 postemergent application after 2 weeks
Procedure, shortened: (§1)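 Seedlings grown 14 days in the greenhouse; plants uniform in size and stage were chosen. Test compound in acetone sprayed post-emergence at a carrier volume equivalent to 187 L/ha. Plants returned to the greenhouse and watered; untreated plants served as control. Each species scored visually two weeks after application on a 0–100 scale (0 no activity, 100 total control).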

[2] = tested on: Digitaria sanguinalis; test: Herbicidal activity against Digitaria sanguinalis (hairy crabgrass) at 200 g/hm2 postemergent application after 2 weeks; procedure, shortened: as §1
[3] = tested on: Abutilon theophrasti; test: Herbicidal activity against Abutilon theophrasti (velvetleaf) at 200 g/hm2 postemergent application after 2 weeks; procedure, shortened: as §1
[4] = tested on: Digitaria sanguinalis; test: Herbicidal activity against Digitaria sanguinalis (hairy crabgrass) at 1000 g/hm2 postemergent application after 2 weeks; procedure, shortened: as §1
[5] = tested on: Echinochloa crus-galli; test: Herbicidal activity against Echinochloa crus-galli (barnyard grass) at 200 g/hm2 postemergent application after 2 weeks; procedure, shortened: as §1
[6] = tested on: Abutilon theophrasti; test: Herbicidal activity against Abutilon theophrasti (velvetleaf) at 1000 g/hm2 postemergent application after 2 weeks; procedure, shortened: as §1
[7] = tested on: Digitaria sanguinalis; test: Herbicidal activity against Digitaria sanguinalis (hairy crabgrass) at 40 g/hm2 postemergent application after 2 weeks; procedure, shortened: as §1
[8] = tested on: Echinochloa crus-galli; test: Herbicidal activity against Echinochloa crus-galli (barnyard grass) at 40 g/hm2 postemergent application after 2 weeks; procedure, shortened: as §1
[9] = tested on: Abutilon theophrasti; test: Herbicidal activity against Abutilon theophrasti (velvetleaf) at 40 g/hm2 postemergent application after 2 weeks; procedure, shortened: as §1
[10] = tested on: Echinochloa crus-galli; test: Herbicidal activity against Echinochloa crus-galli (barnyard grass) at 120 g/hm2 postemergent application after 2 weeks; procedure, shortened: as §1
[11] = tested on: Abutilon theophrasti; test: Herbicidal activity against Abutilon theophrasti (velvetleaf) at 120 g/hm2 postemergent application after 2 weeks; procedure, shortened: as §1
[12] = tested on: Digitaria sanguinalis; test: Herbicidal activity against Digitaria sanguinalis (hairy crabgrass) at 480 g/hm2 postemergent application after 2 weeks; procedure, shortened: as §1
[13] = tested on: Digitaria sanguinalis; test: Herbicidal activity against Digitaria sanguinalis (hairy crabgrass) at 120 g/hm2 postemergent application after 2 weeks; procedure, shortened: as §1
[14] = tested on: Abutilon theophrasti; test: Herbicidal activity against Abutilon theophrasti (velvetleaf) at 480 g/hm2 postemergent application after 2 weeks; procedure, shortened: as §1
[15] = tested on: Abutilon theophrasti; test: Herbicidal activity against Abutilon theophrasti (velvetleaf) at 30 g/hm2 postemergent application after 2 weeks; procedure, shortened: as §1
[16] = tested on: Echinochloa crus-galli; test: Herbicidal activity against Echinochloa crus-galli (barnyard grass) at 480 g/hm2 postemergent application after 2 weeks; procedure, shortened: as §1
[17] = tested on: Echinochloa crus-galli; test: Herbicidal activity against Echinochloa crus-galli (barnyard grass) at 30 g/hm2 postemergent application after 2 weeks; procedure, shortened: as §1
[18] = tested on: Digitaria sanguinalis; test: Herbicidal activity against Digitaria sanguinalis (hairy crabgrass) at 30 g/hm2 postemergent application after 2 weeks; procedure, shortened: as §1

Compound	Activity [1] [%]	Activity [2] [%]	Activity [3] [%]	Activity [4] [%]	Activity [5] [%]	Activity [6] [%]	Activity [7] [%]	Activity [8] [%]	Activity [9] [%]	Activity [10] [%]	Activity [11] [%]	Activity [12] [%]	Activity [13] [%]	Activity [14] [%]	Activity [15] [%]	Activity [16] [%]	Activity [17] [%]	Activity [18] [%]
CCOC(=O)/C=C(/OC(=O)c1cc(Oc2ccc(C(F)(F)F)cc2Cl)ccc1[N+](=O)[O-])C(F)(F)F	35	0	0	50	0	60	–	–	–	–	–	–	–	–	–	–	–	–
COCCOC(=O)/C=C(\C)OC(=O)c1cc(Oc2ccc(C(F)(F)F)cc2Cl)ccc1[N+](=O)[O-]	80	35	100	75	30	100	30	20	98	–	–	–	–	–	–	–	–	–
COC(=O)/C=C/COC(=O)c1cc(Oc2ccc(C(F)(F)F)cc2Cl)ccc1[N+](=O)[O-]	–	–	–	–	–	–	–	–	–	60	95	90	80	100	30	80	10	20
C/C(=C\C(=O)OC(C)(C)C)OC(=O)c1cc(Oc2ccc(C(F)(F)F)cc2Cl)ccc1[N+](=O)[O-]	45	15	50	40	30	75	5	5	30	–	–	–	–	–	–	–	–	–
COC(=O)/C=C(\C)OC(=O)c1cc(Oc2ccc(C(F)(F)F)cc2Cl)ccc1[N+](=O)[O-]	80	80	75	95	50	100	5	15	25	–	–	–	–	–	–	–	–	–
CCOC(=O)/C(C)=C(\C)OC(=O)c1cc(Oc2ccc(C(F)(F)F)cc2Cl)ccc1[N+](=O)[O-]	25	50	35	55	15	100	20	10	0	–	–	–	–	–	–	–	–	–
CCCOC(=O)/C=C/COC(=O)c1cc(Oc2ccc(C(F)(F)F)cc2Cl)ccc1[N+](=O)[O-]	–	–	–	–	–	–	–	–	–	40	100	90	80	100	95	70	10	70
CCC/C(=C\C(=O)OCC)OC(=O)c1cc(Oc2ccc(C(F)(F)F)cc2Cl)ccc1[N+](=O)[O-]	35	5	0	15	5	0	–	–	–	–	–	–	–	–	–	–	–	–
C=C(C(=O)OCC)C(C)OC(=O)c1cc(Oc2ccc(C(F)(F)F)cc2Cl)ccc1Cl (stereo not drawn)	95	35	75	40	20	100	0	0	5	–	–	–	–	–	–	–	–	–
CCCCOC(=O)/C=C/COC(=O)c1cc(Oc2ccc(C(F)(F)F)cc2Cl)ccc1[N+](=O)[O-]	–	–	–	–	–	–	–	–	–	20	90	85	80	95	90	40	10	70
CCOC(=O)/C(C)=C(\C)OC(=O)c1cc(Oc2ccc(C(F)(F)F)cc2Cl)ccc1Cl	25	25	90	30	20	100	0	0	5	–	–	–	–	–	–	–	–	–
C=C(COC(=O)c1cc(Oc2ccc(C(F)(F)F)cc2Cl)ccc1Cl)C(=O)OC	75	25	98	30	15	100	10	5	10	–	–	–	–	–	–	–	–	–
C=CCOC(=O)/C=C(\C)OC(=O)c1cc(Oc2ccc(C(F)(F)F)cc2Cl)ccc1[N+](=O)[O-]	25	5	0	35	5	40	–	–	–	–	–	–	–	–	–	–	–	–
CCOC(=O)/C=C(\C)OC(=O)c1cc(Oc2ccc(C(F)(F)F)cc2Cl)ccc1[N+](=O)[O-]	60	90	85	98	40	100	80	10	10	–	–	–	–	–	–	–	–	–
C=C(COC(=O)c1cc(Oc2ccc(C(F)(F)F)cc2Cl)ccc1Cl)C(=O)OCC	90	70	100	95	20	100	40	10	30	–	–	–	–	–	–	–	–	–
C=C(COC(=O)c1cc(Oc2ccc(C(F)(F)F)cc2Cl)ccc1Cl)C(=O)OCCC	75	30	100	35	10	100	10	5	20	–	–	–	–	–	–	–	–	–
CCOC(=O)/C=C/COC(=O)c1cc(Oc2ccc(C(F)(F)F)cc2Cl)ccc1Cl	85	30	100	70	45	100	20	15	98	–	–	–	–	–	–	–	–	–
CCOC(=O)/C=C(\C)OC(=O)c1cc(Oc2ccc(C(F)(F)F)cc2Cl)ccc1Cl	95	20	–	25	20	–	10	0	–	–	–	–	–	–	–	–	–	–
CC(C)OC(=O)/C=C/COC(=O)c1cc(Oc2ccc(C(F)(F)F)cc2Cl)ccc1[N+](=O)[O-]	–	–	–	–	–	–	–	–	–	60	95	90	85	100	80	80	30	80
C=C(C(=O)OCC)C(C)OC(=O)c1cc(Oc2ccc(C(F)(F)F)cc2Cl)ccc1[N+](=O)[O-] (stereo not drawn)	30	70	50	90	20	100	25	10	5	–	–	–	–	–	–	–	–	–
CC/C(=C\C(=O)OC)OC(=O)c1cc(Oc2ccc(C(F)(F)F)cc2Cl)ccc1[N+](=O)[O-]	35	5	0	15	0	10	–	–	–	–	–	–	–	–	–	–	–	–
CCOC(=O)/C=C(\C)COC(=O)c1cc(Oc2ccc(C(F)(F)F)cc2Cl)ccc1[N+](=O)[O-]	35	10	100	20	20	100	10	5	90	–	–	–	–	–	–	–	–	–

Reference: ChEMBL document CHEMBL3046106, “Synthesis and herbicidal activity of diphenyl ether derivatives containing unsaturated carboxylates” (J Agric Food Chem, 2011)
